Laboratory results from ChEMBL document CHEMBL1671684, “In vitro resistance profile of the hepatitis C virus NS3/4A protease inhibitor TMC435” (Antimicrob Agents Chemother, 2010).

Key:
[1] = test system: Hepatitis C virus; assay: Antiviral activity against Hepatitis C virus subtype 1b expressing NS3 T54A mutant infected in HuH7 cells after 48 hrs by luciferase reporter assay; format: functional, organism-based, Hepacivirus hominis; conditions: genotype 1b, Huh-7, 48 h
How it was run: (§1)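 Genotype 1b con1 subgenomic bicistronic replicon (clone ET) with luciferase reporter and adaptive mutations E1202G, T1280I, K1846T, carrying site-directed NS3 single or double mutations. 10 μg wild-type or mutant replicon RNA electroporated into Huh7-lunet cells, seeded 4,000 cells/well over a nine-point inhibitor dilution series, 48 h at 37°C, 5% CO2, then luminescence read. EC50 taken as median of individual experiments; fold change relative to parental replicon EC50.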

[2] = test system: Hepatitis C virus; assay: Antiviral activity against Hepatitis C virus subtype 1b expressing NS3 Q80R mutant infected in HuH7 cells after 48 hrs by luciferase reporter assay; format: functional, organism-based, Hepacivirus hominis; conditions: genotype 1b, Huh-7, 48 h; how it was run: as §1
[3] = test system: Hepatitis C virus; assay: Antiviral activity against Hepatitis C virus subtype 1b expressing NS3 R155T mutant infected in HuH7 cells after 48 hrs by luciferase reporter assay; format: functional, organism-based, Hepacivirus hominis; conditions: genotype 1b, Huh-7, 48 h; how it was run: as §1
[4] = test system: Hepatitis C virus; assay: Antiviral activity against Hepatitis C virus subtype 1b expressing NS3 R155K mutant infected in HuH7 cells after 48 hrs by luciferase reporter assay; format: functional, organism-based, Hepacivirus hominis; conditions: genotype 1b, Huh-7, 48 h; how it was run: as §1
[5] = test system: Hepatitis C virus; assay: Antiviral activity against Hepatitis C virus subtype 1b expressing NS3 A156T mutant infected in HuH7 cells after 48 hrs by luciferase reporter assay; format: functional, organism-based, Hepacivirus hominis; conditions: genotype 1b, Huh-7, 48 h; how it was run: as §1
[6] = test system: Hepatitis C virus; assay: Antiviral activity against Hepatitis C virus subtype 1b expressing NS3 A156V mutant infected in HuH7 cells after 48 hrs by luciferase reporter assay; format: functional, organism-based, Hepacivirus hominis; conditions: genotype 1b, Huh-7, 48 h; how it was run: as §1
[7] = test system: Hepatitis C virus; assay: Antiviral activity against Hepatitis C virus subtype 1b expressing NS3 D168N mutant infected in HuH7 cells after 48 hrs by luciferase reporter assay; format: functional, organism-based, Hepacivirus hominis; conditions: genotype 1b, Huh-7, 48 h; how it was run: as §1
[8] = test system: Hepatitis C virus; assay: Antiviral activity against Hepatitis C virus subtype 1b expressing NS3 D168E mutant infected in HuH7 cells after 48 hrs by luciferase reporter assay; format: functional, organism-based, Hepacivirus hominis; conditions: genotype 1b, Huh-7, 48 h; how it was run: as §1
[9] = test system: Hepatitis C virus; assay: Antiviral activity against Hepatitis C virus subtype 1b expressing NS3 D168T mutant infected in HuH7 cells after 48 hrs by luciferase reporter assay; format: functional, organism-based, Hepacivirus hominis; conditions: genotype 1b, Huh-7, 48 h; how it was run: as §1
[10] = test system: Hepatitis C virus; assay: Antiviral activity against Hepatitis C virus subtype 1b expressing NS3 D168Y mutant infected in HuH7 cells after 48 hrs by luciferase reporter assay; format: functional, organism-based, Hepacivirus hominis; conditions: genotype 1b, Huh-7, 48 h; how it was run: as §1
[11] = test system: Hepatitis C virus; assay: Antiviral activity against Hepatitis C virus subtype 1b expressing NS3 D168A mutant infected in HuH7 cells after 48 hrs by luciferase reporter assay; format: functional, organism-based, Hepacivirus hominis; conditions: genotype 1b, Huh-7, 48 h; how it was run: as §1
[12] = test system: Hepatitis C virus; assay: Ratio of EC50 for Hepatitis C virus subtype 1b expressing NS3 F43S mutant to EC50 for Hepatitis C virus subtype 1b expressing WT NS3 infected in HuH7 cells after 48 hrs by luciferase reporter assay; format: functional, Hepacivirus hominis, genotype 1b, Huh-7
How it was run: (§2)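 Transient replicon assay: site-directed single or multiple NS3 mutations engineered into genotype 1b (con1, clone ET) subgenomic bicistronic replicon with luciferase reporter and adaptive mutations E1202G, T1280I, K1846T. Huh7-lunet cells electroporated with 10 μg wild-type or mutant replicon RNA, seeded 4,000 cells/well with nine-point inhibitor dilution; 48 h, 37°C, 5% CO2; luminescence read-out. EC50 as median of individual experiments; fold change versus parental replicon EC50.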

[13] = test system: Hepatitis C virus; assay: Ratio of EC50 for Hepatitis C virus subtype 1b expressing NS3 T54A mutant to EC50 for Hepatitis C virus subtype 1b expressing WT NS3 infected in HuH7 cells after 48 hrs by luciferase reporter assay; format: functional, Hepacivirus hominis, genotype 1b, Huh-7; how it was run: as §2
[14] = test system: Hepatitis C virus; assay: Ratio of EC50 for Hepatitis C virus subtype 1b expressing NS3 Q80K mutant to EC50 for Hepatitis C virus subtype 1b expressing WT NS3 infected in HuH7 cells after 48 hrs by luciferase reporter assay; format: functional, Hepacivirus hominis, genotype 1b, Huh-7; how it was run: as §2
[15] = test system: Hepatitis C virus; assay: Ratio of EC50 for Hepatitis C virus subtype 1b expressing NS3 R109K mutant to EC50 for Hepatitis C virus subtype 1b expressing WT NS3 infected in HuH7 cells after 48 hrs by luciferase reporter assay; format: functional, Hepacivirus hominis, genotype 1b, Huh-7; how it was run: as §2
[16] = test system: Hepatitis C virus; assay: Ratio of EC50 for Hepatitis C virus subtype 1b expressing NS3 R155G mutant to EC50 for Hepatitis C virus subtype 1b expressing WT NS3 infected in HuH7 cells after 48 hrs by luciferase reporter assay; format: functional, Hepacivirus hominis, genotype 1b, Huh-7; how it was run: as §2
[17] = test system: Hepatitis C virus; assay: Ratio of EC50 for Hepatitis C virus subtype 1b expressing NS3 A156T mutant to EC50 for Hepatitis C virus subtype 1b expressing WT NS3 infected in HuH7 cells after 48 hrs by luciferase reporter assay; format: functional, Hepacivirus hominis, genotype 1b, Huh-7; how it was run: as §1
[18] = test system: Hepatitis C virus; assay: Ratio of EC50 for Hepatitis C virus subtype 1b expressing NS3 A156V mutant to EC50 for Hepatitis C virus subtype 1b expressing WT NS3 infected in HuH7 cells after 48 hrs by luciferase reporter assay; format: functional, Hepacivirus hominis, genotype 1b, Huh-7; how it was run: as §1
[19] = test system: Hepatitis C virus; assay: Ratio of EC50 for Hepatitis C virus subtype 1b expressing NS3 D168N mutant to EC50 for Hepatitis C virus subtype 1b expressing WT NS3 infected in HuH7 cells after 48 hrs by luciferase reporter assay; format: functional, Hepacivirus hominis, genotype 1b, Huh-7; how it was run: as §2
[20] = test system: Hepatitis C virus; assay: Ratio of EC50 for Hepatitis C virus subtype 1b expressing NS3 D168H mutant to EC50 for Hepatitis C virus subtype 1b expressing WT NS3 infected in HuH7 cells after 48 hrs by luciferase reporter assay; format: functional, Hepacivirus hominis, genotype 1b, Huh-7; how it was run: as §2
[21] = test system: Hepatitis C virus; assay: Ratio of EC50 for Hepatitis C virus subtype 1b expressing NS3 D168A mutant to EC50 for Hepatitis C virus subtype 1b expressing WT NS3 infected in HuH7 cells after 48 hrs by luciferase reporter assay; format: functional, Hepacivirus hominis, genotype 1b, Huh-7; how it was run: as §1
[22] = test system: Hepatitis C virus; assay: Ratio of EC50 for Hepatitis C virus subtype 1b expressing NS3 Q80K and R155K mutant to EC50 for Hepatitis C virus subtype 1b expressing WT NS3 infected in HuH7 cells after 48 hrs by luciferase reporter assay; format: functional, Hepacivirus hominis, genotype 1b, Huh-7; how it was run: as §2
[23] = test system: Hepatitis C virus; assay: Antiviral activity against Hepatitis C virus subtype 1b expressing NS3 F43I mutant infected in HuH7 cells after 48 hrs by luciferase reporter assay; format: functional, organism-based, Hepacivirus hominis; conditions: genotype 1b, Huh-7, 48 h; how it was run: as §1
[24] = test system: Hepatitis C virus; assay: Antiviral activity against Hepatitis C virus subtype 1b expressing NS3 F43V mutant infected in HuH7 cells after 48 hrs by luciferase reporter assay; format: functional, organism-based, Hepacivirus hominis; conditions: genotype 1b, Huh-7, 48 h; how it was run: as §1
[25] = test system: Hepatitis C virus; assay: Antiviral activity against Hepatitis C virus subtype 1b expressing NS3 T54S mutant infected in HuH7 cells after 48 hrs by luciferase reporter assay; format: functional, organism-based, Hepacivirus hominis; conditions: genotype 1b, Huh-7, 48 h; how it was run: as §1
[26] = test system: Hepatitis C virus; assay: Antiviral activity against Hepatitis C virus subtype 1b expressing NS3 S138T mutant infected in HuH7 cells after 48 hrs by luciferase reporter assay; format: functional, organism-based, Hepacivirus hominis; conditions: genotype 1b, Huh-7, 48 h; how it was run: as §1
[27] = test system: Hepatitis C virus; assay: Antiviral activity against Hepatitis C virus subtype 1b expressing NS3 V170T mutant infected in HuH7 cells after 48 hrs by luciferase reporter assay; format: functional, organism-based, Hepacivirus hominis; conditions: genotype 1b, Huh-7, 48 h; how it was run: as §1
[28] = test system: Hepatitis C virus; assay: Antiviral activity against Hepatitis C virus subtype 1b expressing NS3 Q80R and R155K mutant infected in HuH7 cells after 48 hrs by luciferase reporter assay; format: functional, organism-based, Hepacivirus hominis; conditions: genotype 1b, Huh-7, 48 h; how it was run: as §1
[29] = test system: Hepatitis C virus; assay: Antiviral activity against Hepatitis C virus subtype 1b expressing NS3 Q80R and D168A mutant infected in HuH7 cells after 48 hrs by luciferase reporter assay; format: functional, organism-based, Hepacivirus hominis; conditions: genotype 1b, Huh-7, 48 h; how it was run: as §1
[30] = test system: Hepatitis C virus; assay: Ratio of EC50 for Hepatitis C virus subtype 1b expressing NS3 T54S mutant to EC50 for Hepatitis C virus subtype 1b expressing WT NS3 infected in HuH7 cells after 48 hrs by luciferase reporter assay; format: functional, Hepacivirus hominis, genotype 1b, Huh-7; how it was run: as §2
[31] = test system: Hepatitis C virus; assay: Ratio of EC50 for Hepatitis C virus subtype 1b expressing NS3 F43S and Q80R mutant to EC50 for Hepatitis C virus subtype 1b expressing WT NS3 infected in HuH7 cells after 48 hrs by luciferase reporter assay; format: functional, Hepacivirus hominis, genotype 1b, Huh-7; how it was run: as §2
[32] = test system: Hepatitis C virus; assay: Ratio of EC50 for Hepatitis C virus subtype 1b expressing NS3 Q80R and D168A mutant to EC50 for Hepatitis C virus subtype 1b expressing WT NS3 infected in HuH7 cells after 48 hrs by luciferase reporter assay; format: functional, Hepacivirus hominis, genotype 1b, Huh-7; how it was run: as §2

Compound	EC50 [1]	EC50 [2]	EC50 [3]	EC50 [4]	EC50 [5]	EC50 [6]	EC50 [7]	EC50 [8]	EC50 [9]	EC50 [10]	EC50 [11]	Ratio EC50 [12]	Ratio EC50 [13]	Ratio EC50 [14]	Ratio EC50 [15]	Ratio EC50 [16]	Ratio EC50 [17]	Ratio EC50 [18]	Ratio EC50 [19]	Ratio EC50 [20]	also measured
CCC[C@H](NC(=O)[C@@H]1[C@H]2CCC[C@H]2CN1C(=O)[C@@H](NC(=O)[C@@H](NC(=O)c1cnccn1)C1CCCCC1)C(C)(C)C)C(=O)C(=O)NC1CC1 [TELAPREVIR]	1560 nM	216 nM	22700 nM	1470 nM	20300 nM	15500 nM	147 nM	113 nM	181 nM	187 nM	46 nM	6.1	7.5	0.5	0.8	20	105	112	1.2	0.7	Ratio EC50 [21]: 0.4; Ratio EC50 [22]: 4.6
COc1ccc2c(O[C@@H]3C[C@H]4C(=O)N[C@]5(C(=O)NS(=O)(=O)C6CC6)C[C@H]5/C=C\CCCCN(C)C(=O)[C@@H]4C3)cc(-c3nc(C(C)C)cs3)nc2c1C [SIMEPREVIR]	5.9 nM	49 nM	314 nM	260 nM	377 nM	2150 nM	79 nM	302 nM	4090 nM	6240 nM	6360 nM	12	0.6	7.7	0.7	20	44	177	6.6	368	EC50 [23]: 562 nM; EC50 [24]: 626 nM; EC50 [25]: 5.4 nM; EC50 [26]: 77 nM; EC50 [27]: 52 nM; EC50 [28]: 2850 nM; EC50 [29]: 16900 nM; Ratio EC50 [30]: 1.2; Ratio EC50 [21]: 594; Ratio EC50 [31]: 286; Ratio EC50 [22]: 364; Ratio EC50 [32]: 2655
CC(C)(C)NC(=O)N[C@H](C(=O)N1C[C@H]2[C@@H]([C@H]1C(=O)NC(CC1CCC1)C(=O)C(N)=O)C2(C)C)C(C)(C)C (stereo partly drawn) [BOCEPREVIR]	268 nM	85 nM	5460 nM	743 nM	7230 nM	9670 nM	101 nM	69 nM	299 nM	193 nM	100 nM	5.2	2.1	0.8	1	20	65	75	1.9	0.7	EC50 [23]: 242 nM; EC50 [24]: 527 nM; EC50 [25]: 1110 nM; EC50 [26]: 16 nM; EC50 [27]: 210 nM; EC50 [28]: 680 nM; EC50 [29]: 113 nM; Ratio EC50 [30]: 8.5; Ratio EC50 [21]: 0.7; Ratio EC50 [31]: 7.4; Ratio EC50 [22]: 5.1; Ratio EC50 [32]: 0.5
COc1ccc2c(O[C@@H]3C[C@H]4C(=O)N[C@]5(C(=O)O)C[C@H]5/C=C\CCCCC[C@H](NC(=O)OC5CCCC5)C(=O)N4C3)cc(-c3csc(NC(C)C)n3)nc2c1 [CILUPREVIR]	0.7 nM	1.4 nM	685 nM	489 nM	1070 nM	1520 nM	18 nM	40 nM	520 nM	2100 nM	304 nM	0.9	0.6	0.9	0.7	811	1344	2085	12	263	EC50 [23]: 0.4 nM; EC50 [24]: 0.4 nM; EC50 [25]: 0.9 nM; EC50 [26]: 0.5 nM; EC50 [27]: 4.8 nM; EC50 [28]: 707 nM; EC50 [29]: 1040 nM; Ratio EC50 [30]: 1.9; Ratio EC50 [21]: 339; Ratio EC50 [31]: 0.6; Ratio EC50 [22]: 736; Ratio EC50 [32]: 1827
